Compounds with a hit are over-represented: about 3.5% of the library has one in this group of screens.
RGS4 inh – inhibitors of human RGS4; HEK293 M3R/RGS4 inducible, Fluo-4 calcium flux; active compounds read high; triggered by carbachol at its EC20; B-score at 10 µM; hit rate 0.45% among 310,000;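 active = B-score, a plate-corrected calcium signal, over three deviations above library mean, with baseline fluorescence within five deviations of library mean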;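 also: RGS4 expression induced by doxycycline in cells with stable M3 receptor; B-score is computed from the integrated fluorescence ratio over baseline after carbachol; higher B-score means a larger calcium signal and so more RGS4 inhibition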
Target sequence (P49798 whole entry, looked up): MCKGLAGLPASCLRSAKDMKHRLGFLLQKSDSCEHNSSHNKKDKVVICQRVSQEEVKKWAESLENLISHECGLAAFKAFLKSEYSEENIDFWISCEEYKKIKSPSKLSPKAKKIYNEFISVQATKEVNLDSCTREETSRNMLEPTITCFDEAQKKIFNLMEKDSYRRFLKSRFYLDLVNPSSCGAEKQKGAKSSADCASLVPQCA
RGS4 pot – potentiators or activators of RGS4. HEK293 M3R/inducible RGS4, carbachol calcium flux Fluo4; active compounds read low. hit rate 0.92% among 310,000. AID 463111. B-score at 10 µM;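 active = B-score of the integrated calcium signal more than 4 SD below the library mean, with starting fluorescence not abnormally high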;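 also: negative B-score means reduced calcium response which marks RGS4 activation or potentiation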
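Material: M3R-expressing HEK293 line, RGS4 induced by doxycycline | Schedule: Overnight RGS4 induction, 30 min dye load 37 °C, 20 min compound RT | Measured by: Fluo4 fluorescence kinetic imaging of calcium | Read-out: Integrated calcium ratio converted to B score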
MrgX1 ag – human MrgX1 receptor agonism, primary screen; hit rate 0.44% among 310,000; B-score at 10 µM; MrgX1-HEK293 cells, Fluo-4 calcium fluorescence, agonist mode; active compounds read high; Q96LB2;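 active = calcium response B-score plate-corrected fluorescence ratio at least 3 library SD, with starting fluorescence B-score inside 5 SD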
Target sequence (Q96LB2 whole entry, looked up): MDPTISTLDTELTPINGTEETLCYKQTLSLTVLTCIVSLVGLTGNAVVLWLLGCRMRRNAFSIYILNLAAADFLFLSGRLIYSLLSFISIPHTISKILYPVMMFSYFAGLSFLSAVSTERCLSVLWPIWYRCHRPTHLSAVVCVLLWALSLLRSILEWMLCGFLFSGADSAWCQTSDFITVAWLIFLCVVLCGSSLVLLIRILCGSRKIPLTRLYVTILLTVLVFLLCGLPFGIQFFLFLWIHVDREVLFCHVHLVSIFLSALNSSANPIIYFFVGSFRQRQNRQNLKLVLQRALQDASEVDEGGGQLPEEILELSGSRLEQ
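Assay system: stable human MrgX1 HEK293 cell line. Quantity: 15,000 cells per well. Schedule: cells plated overnight, dye loaded 0.5 h 37 °C, 0.5 h room temperature. Detection: Fluo-4 NW calcium-flux fluorescence, kinetic read. Read-out basis: peak-minus-minimum fluorescence over baseline, converted to B scores. Control set: positive and negative control wells on each plate.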
MrgX1 antag – antagonists of human MrgX1 receptor | Q96LB2 | MRGX1-HEK293 calcium flux, Fluo-4, BAM8-22 antagonism; active compounds read low | B-score at 10 µM | hit rate 1.3% among 310,000 | AID 588676;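 active = calcium-response B-score plate-corrected more than 3 library SD below zero, starting fluorescence within 5 deviations, no agonist response on first addition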;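 also: peak minus trough fluorescence over baseline after final BAM8-22 challenge near maximal dose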
MrgX1 allo act – human MrgX1 positive allosteric modulation, primary screen | hit rate 0.63% among 310,000 | MrgX1-HEK293, Fluo-4 calcium flux, FDSS; active compounds read high | B-score at 10 µM | Q96LB2;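 active = plate-corrected calcium response at least 3 library SD above typical, normal starting fluorescence, not activating the receptor alone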;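 also: compound read alongside a low EC10 to EC30 dose of BAM8-22 agonist; peak minus trough fluorescence over baseline measured at the second addition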
MrgX1 antag conf – confirmation of human MrgX1 receptor antagonists | shares compounds with MrgX1 antag | MrgX1-HEK293, BAM8-22 calcium flux, Fluo-4; active compounds read low | hit rate 19% among 2,300 | remaining BAM8-22 calcium response % of control (active compounds read low), % at 10 µM;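 active = remaining agonist calcium response no higher than 100% minus 3 SD of agonist-only control wells, with starting fluorescence near control levels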;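 also: agonist BAM8-22 given at a near maximal EC90 to ECmax level; peak minus minimum fluorescence divided by baseline after agonist addition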
HEK293 Ca flux – counter-screen for MrgX1 antagonists: effect in parental HEK293 cells; shares compounds with MrgX1 antag; Fluo-4 calcium fluorescence, FDSS; fluorescence ratio F(max-min)/F0 at 10 µM; hit rate 2% among 4,000; AID 624111;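 active = duplicate-averaged calcium fluorescence ratio at least three times the standard deviation of buffer wells, a nonspecific response in parental cells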
HEK293 Ca counter – counter-screen for MrgX1 allosteric activators: effect in parental HEK293 cells; fluorescence ratio F(max-min)/F0 at 10 µM; parental HEK293 calcium flux, Fluo-4 fluorescence ratio; active compounds read high; hit rate 0.4% among 4,000; shares compounds with MrgX1 antag; AID 624114;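 active = calcium fluorescence ratio, averaged over duplicates, at least 3 SD of the buffer-well ratio, meaning a nonspecific response in receptor-free cells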;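 also: untransfected parental HEK293 lacking MrgX1 used as counterscreen for MrgX1 allosteric activators; fluorescence change taken during the second addition on a kinetic imager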
HEK293 Ca cntr2 – MrgX1 activator counter-screen hit in parental HEK293 cells; shares compounds with MrgX1 antag; Fluo-4 calcium fluorescence (FDSS); active compounds read high; fluorescence ratio F(max-min)/F0 at 10 µM; hit rate 8.7% among 4,000; AID 624115;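 active = calcium fluorescence ratio at least three times the spread of buffer wells, meaning a non-specific response in parental cells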
The depositor's hits bear a star.

How did CCCN1CCN(C(=O)c2cc(COc3ccc(F)cc3F)on2)CC1 do in these assays?
RGS4 inh: inactive; RGS4 pot: inactive; MrgX1 ag: inactive; MrgX1 antag: inactive; MrgX1 allo act: inactive

How did O=C(O)CC/C(=N/NC(=O)CNC(=O)c1ccc2c(c1)OCCO2)c1ccccc1 do in these assays?
RGS4 inh: inactive; RGS4 pot: inactive; MrgX1 ag: inactive; MrgX1 antag: inactive; MrgX1 allo act: inactive

What do the screens show for `CC(=C/c1ccccc1)/C=N/NC(=O)c1ccc2nc[nH]c2c1`?
RGS4 inh: inactive; RGS4 pot: inactive; MrgX1 ag: inactive; MrgX1 antag: inactive; MrgX1 allo act: inactive

How did CCOC(=O)c1cc2occc2n1CCCN1C(=O)c2ccccc2C1=O do in these assays?
RGS4 inh: inactive; RGS4 pot: inactive; MrgX1 ag: inactive; MrgX1 antag: -6.1*; MrgX1 allo act: inactive; MrgX1 antag conf: inactive; HEK293 Ca flux: inactive; HEK293 Ca counter: inactive; HEK293 Ca cntr2: inactive

What do the screens show for `Cc1cc(Nc2ccccc2)n(-c2ccc(C(=O)O)cc2)n1`?
RGS4 inh: inactive; RGS4 pot: inactive; MrgX1 ag: inactive; MrgX1 antag: -4.5*; MrgX1 allo act: inactive; MrgX1 antag conf: inactive; HEK293 Ca flux: inactive; HEK293 Ca counter: inactive; HEK293 Ca cntr2: inactive

What do the screens show for `CCc1nnc(NC(=O)c2nc(S(=O)(=O)Cc3ccc(C)cc3)ncc2Cl)s1`?
RGS4 inh: inactive; RGS4 pot: inactive; MrgX1 ag: inactive; MrgX1 antag: -7.2*; MrgX1 allo act: inactive; MrgX1 antag conf: 73%*; HEK293 Ca flux: inactive; HEK293 Ca counter: inactive; HEK293 Ca cntr2: inactive

Results for Oc1ccc(/C=N/n2cc(-c3ccccc3)[nH]c2=S)cc1 ?
RGS4 inh: inactive; RGS4 pot: inactive; MrgX1 ag: inactive; MrgX1 antag: inactive; MrgX1 allo act: inactive

How did Cc1ccccc1OCCN(C#N)c1nc(N(C)C)nc(N(C)C)n1 do in these assays?
RGS4 inh: inactive; RGS4 pot: inactive; MrgX1 ag: inactive; MrgX1 antag: -4.9*; MrgX1 allo act: inactive; MrgX1 antag conf: inactive; HEK293 Ca flux: inactive; HEK293 Ca counter: inactive; HEK293 Ca cntr2: inactive

What do the screens show for `COc1ccc(-n2nc3c(c2NC(=O)COc2cccc(OC)c2)CS(=O)(=O)C3)cc1`?
RGS4 inh: inactive; RGS4 pot: inactive; MrgX1 ag: inactive; MrgX1 antag: -7.5*; MrgX1 allo act: inactive; MrgX1 antag conf: inactive; HEK293 Ca flux: inactive; HEK293 Ca counter: inactive; HEK293 Ca cntr2: inactive

How did CCN(CC)C(=O)NC(c1ccc(C)c(F)c1)C(Cl)(Cl)Cl (stereo not drawn) do in these assays?
RGS4 inh: inactive; RGS4 pot: inactive; MrgX1 ag: inactive; MrgX1 antag: inactive; MrgX1 allo act: inactive

Results for CC1(C)C2CCC13CS(=O)(=O)N[C@@H]3C2 (stereo partly drawn) ?
RGS4 inh: inactive; RGS4 pot: inactive; MrgX1 ag: inactive; MrgX1 antag: -9.4*; MrgX1 allo act: inactive; MrgX1 antag conf: inactive; HEK293 Ca flux: inactive; HEK293 Ca counter: inactive; HEK293 Ca cntr2: inactive

What do the screens show for `CCC12CN3CC(CC)(CN(C1)C3c1ccc([N+](=O)[O-])o1)C2=O` (stereo not drawn)?
RGS4 inh: inactive; RGS4 pot: inactive; MrgX1 ag: inactive; MrgX1 antag: inactive; MrgX1 allo act: inactive

Results for COc1ccc(S(N)(=O)=O)cc1C(=O)OCCCOc1ccc(F)cc1 ?
RGS4 inh: inactive; RGS4 pot: inactive; MrgX1 ag: inactive; MrgX1 antag: inactive; MrgX1 allo act: inactive

Results for O=C(NC(NC(=S)Nc1cc(Cl)ccc1Cl)C(Cl)(Cl)Cl)c1ccco1 (stereo not drawn) ?
RGS4 inh: inactive; RGS4 pot: inactive; MrgX1 ag: inactive; MrgX1 antag: -5.8*; MrgX1 allo act: inactive; MrgX1 antag conf: 60%*; HEK293 Ca flux: inactive; HEK293 Ca counter: inactive; HEK293 Ca cntr2: inactive

How did O=C1NC(O)(c2ccccc2)Oc2ccccc21 (stereo not drawn) do in these assays?
RGS4 inh: inactive; RGS4 pot: inactive; MrgX1 ag: inactive; MrgX1 antag: inactive; MrgX1 allo act: inactive

What do the screens show for `Cc1nn(CC(=O)c2cccc(Cl)c2)c(C)c1[N+](=O)[O-]`?
RGS4 inh: inactive; RGS4 pot: inactive; MrgX1 ag: inactive; MrgX1 antag: inactive; MrgX1 allo act: inactive

Results for CCOC(=O)c1cccc(C(=O)Nc2nc3ccc(OC)cc3s2)n1 ?
RGS4 inh: inactive; RGS4 pot: inactive; MrgX1 ag: inactive; MrgX1 antag: -5*; MrgX1 allo act: inactive; MrgX1 antag conf: inactive; HEK293 Ca flux: inactive; HEK293 Ca counter: inactive; HEK293 Ca cntr2: inactive

Results for Cc1ccc(NC(=O)COC(=O)/C=C/c2cccs2)c(C)c1 ?
RGS4 inh: inactive; RGS4 pot: inactive; MrgX1 ag: inactive; MrgX1 antag: inactive; MrgX1 allo act: inactive

Results for CC(C)c1ccccc1OCC(=O)Nc1ccc2[nH]ncc2c1 ?
RGS4 inh: inactive; RGS4 pot: inactive; MrgX1 ag: inactive; MrgX1 antag: inactive; MrgX1 allo act: inactive

Results for COCCNc1nc(-c2cc(C(=O)Nc3ccccc3)on2)cc(C(C)C)n1 ?
RGS4 inh: inactive; RGS4 pot: inactive; MrgX1 ag: inactive; MrgX1 antag: inactive; MrgX1 allo act: inactive

How did Cc1ccc(CNc2nc(-c3cccnc3)nc3ccccc23)cc1 do in these assays?
RGS4 inh: inactive; RGS4 pot: inactive; MrgX1 ag: inactive; MrgX1 antag: inactive; MrgX1 allo act: inactive

Results for O=C(CSc1nnc(CNC(=O)c2ccc(F)cc2)o1)NCc1ccc2c(c1)OCO2 ?
RGS4 inh: inactive; RGS4 pot: inactive; MrgX1 ag: inactive; MrgX1 antag: -7.6*; MrgX1 allo act: inactive; MrgX1 antag conf: inactive; HEK293 Ca flux: inactive; HEK293 Ca counter: inactive; HEK293 Ca cntr2: inactive

How did Cc1ccc(N2CC(NC(=O)C(=O)c3c(C)[nH]c4ccccc34)CC2=O)cc1C (stereo not drawn) do in these assays?
RGS4 inh: inactive; RGS4 pot: inactive; MrgX1 ag: inactive; MrgX1 antag: inactive; MrgX1 allo act: inactive
